An excerpt weighted towards active compounds, which were near 1.3% of everything screened.
Rpn11 inh – Rpn11 (PSMD14) deubiquitinase inhibitors, primary screen, biochemical, fluorescence polarization, uHTS; inhibition, % at 20 µM; 26S proteasome non-ATPase regulatory subunit 14 (Homo sapiens), O00487; human 26S proteasome, Ub4-pepOG fluorescence polarization; 20S core pre-blocked with epoxomicin; 360,000 compounds, 0.59% hits;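 active means inhibition at 20 µM, scaled to each plate's controls, above about 33%, limit read from the data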
TPT1 inhibitor – Candida albicans TPT1 enzyme inhibitors, primary screen, biochemical, fluorescence polarization; tRNA 2'-phosphotransferase TPT1 (Candida albicans SC5314); recombinant caTPT1, FP RNA substrate dephosphorylation; inhibition, % at 5 µM; 300,000 compounds, 0.81% hits; AID 1962, 2009;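 active means inhibition above the mean of all tested compounds plus 3 SD, set per screening campaign, cut at about 24% in these data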;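 further: plate controls were DMSO alone for no effect and ferristatin control at 100 nM for full effect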
aDG glyco act – activators of alpha-DG glycosylation, primary screen, uHTS, Pro5-aDG cells, AlphaScreen; alpha-DG glycosylation AlphaScreen (IIH6); 0% Pro5, 100% B10-LARGE cell signal; activation, % at 10 µM; 360,000 compounds, 0.22% hits;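 active means activation of at least 8% versus controls, or a plate z-score of at least 8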;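 further: Pro5 are CHO cells carrying HIG-tagged alpha-DG that lacks glycosylation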
HNF4A DNA FP – change in binding of human HNF4A to DNA, primary screen, biochemical, fluorescence polarization, FITC-DNA; 360,000 compounds, 0.3% hits; AID 1224865, 2016; activity change, % at 10 µM; 1 h; Hepatocyte nuclear factor 4-alpha (Homo sapiens), P41235; in the data active means activity change above about 30%, passing the limit was not always enough
Target sequence (P41235 whole entry, looked up): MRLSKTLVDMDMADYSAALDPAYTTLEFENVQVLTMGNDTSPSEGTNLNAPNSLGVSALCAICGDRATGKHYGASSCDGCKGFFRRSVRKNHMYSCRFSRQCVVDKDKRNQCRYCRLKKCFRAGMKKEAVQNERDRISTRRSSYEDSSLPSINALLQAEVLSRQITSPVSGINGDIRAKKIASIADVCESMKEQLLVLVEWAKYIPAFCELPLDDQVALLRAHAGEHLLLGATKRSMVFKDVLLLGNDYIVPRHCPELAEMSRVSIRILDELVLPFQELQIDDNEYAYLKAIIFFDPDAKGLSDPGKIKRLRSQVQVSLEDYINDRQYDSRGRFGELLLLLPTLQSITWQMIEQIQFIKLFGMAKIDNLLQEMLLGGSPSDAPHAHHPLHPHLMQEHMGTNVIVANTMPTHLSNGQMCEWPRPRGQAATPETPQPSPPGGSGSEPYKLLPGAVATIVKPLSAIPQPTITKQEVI
XiGFP reactiv – activators of inactive X chromosome reactivation, primary screen, imaging, XiGFP fibroblasts, GFP high-content imaging, set 2 | AID 743238, 2013 | XiGFP mouse fibroblasts, % GFP-positive cells imaging, 3 d; cells co-treated with 5-aza-dC sensitizer; scaled so ellipticine positive control = 100% | 360,000 compounds, 0.055% hits | activation, % at 7.58 µM;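 active means mean normalized replicate activation at least 10% and every replicate at or above 10%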;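 further: 0% = median of on-plate neutral control wells and 100% = ellipticine 6 µM median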
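System: SV40-immortalized XiGFP fibroblast cells, line 68-5-11 / Incubation: 3-day compound exposure, then 15 min fixation at room temperature / Compound: single concentration per compound, delivered by pin transfer / Buffer or medium: DMEM plus 5-aza-dC sensitizer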
CSN inh – inhibitors of CSN-mediated cullin deneddylation, primary screen, biochemical, fluorescence polarization, uHTS | COP9 signalosome complex subunit 5 (Homo sapiens), Q92905 | Purified CSN, SCF-Nedd8-OG deneddylation | inhibition, % at 12.5 µM | 360,000 compounds, 0.38% hits | AID 651999, 2013;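 active means pattern-corrected inhibition above about 35%, with an unprinted fluorescence ratio check between 0.5 and 1.5, limit read from the data, passing the limit was not always enough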;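 further: 0% = enzyme with substrate and 100% = substrate without enzyme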
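Assay system: Purified human Csn5 enzyme expressed in HEK293T cells | Amount: Enzyme 0.24 nM | Measured by: Fluorescence polarization readout | Medium: Tris/NaCl/DTT buffer, pH 7.5 | Compound dosing: One concentration, 12.5 µM, 0.25% DMSO | Times: 90 min incubation of compound, enzyme and substrate at room temperature | Control set: no-enzyme wells high, enzyme-with-substrate wells low | Read-out: % inhibition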
Rpn11 inh conf – Rpn11 (PSMD14) deubiquitinase inhibitors, confirmation, biochemical, fluorescence polarization, single concentration | shares compounds with Rpn11 inh | inhibition, % at 20 µM | 1,900 compounds, 29% hits | AID 602318, 2012 | purified human 26S proteasome, Ub4-pepOG fluorescence polarization; proteasome pretreated with epoxomicin
MMP-2 counter – MMP-2 enzyme inhibition, confirmation, counter-screen for RPN11 inhibitor project, biochemical, fluorescence, single concentration. inhibition, % at 20 µM. shares compounds with Rpn11 inh. AID 602330, 2012. recombinant MMP-2, FRET peptide cleavage fluorescence. 1,900 compounds, 4% hits;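 further: human MMP-2 activated beforehand with APMA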
Thrombin FP – bovine thrombin protease inhibition, confirmation, counter-screen for Rpn11 inhibitor project, biochemical, fluorescence polarization, single concentration | bovine thrombin cleavage of Ub4-pepOG | AID 602333, 2012 | inhibition, % at 20 µM | shares compounds with Rpn11 inh | 1,900 compounds, 13% hits;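 active means mean inhibition at least 40% at 20 µM, or signal 3 deviations below plate average, so some actives read negative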;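 further: plate controls were thrombin with DMSO for no effect and buffer wells lacking thrombin for full effect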
* hit, by the source's call. Unless noted, no stated cut-off is given here; in the data, active means inhibition above about 40%; inactive means the rest.

Screening CC(C)S(=O)(=O)C1=NSC2=NC(=O)/C(=C\c3ccc(-c4cccc(C(=O)O)c4)o3)C(=N)N21 returned Rpn11 inh 68.7*, aDG glyco act 0.8, HNF4A DNA FP 23.7, XiGFP reactiv 0.4, CSN inh 15.1, Rpn11 inh conf 29.6, MMP-2 counter 0.3 and Thrombin FP 20.9.
For Cc1nc(NC(=O)c2ccccc2)sc1-c1csc(NCCc2ccccc2)n1 the results were Rpn11 inh 43.7*, TPT1 inhibitor -0.3, aDG glyco act 0.0, HNF4A DNA FP 27.4, CSN inh 40.2*, Rpn11 inh conf -3.7, MMP-2 counter 6.6 and Thrombin FP -15.5.
O=C(c1cccn(Cc2ccc(Cl)c(Cl)c2)c1=O)N1CCOCC1 was read as Rpn11 inh 101.9*, TPT1 inhibitor 0.1, aDG glyco act -0.2, HNF4A DNA FP 70.2*, CSN inh -2.1, Rpn11 inh conf 1.2, MMP-2 counter -15.6 and Thrombin FP -4.6.
Screening CCCC(=O)Nc1ccc2c(c1)C(=O)N(C)C[C@@H](OC)[C@@H](C)CN(C(=O)CN(C)C)[C@@H](C)CO2 returned XiGFP reactiv 0.0.
For COc1ccc(CNC(=O)C[C@H]2C[C@H](C(=O)N3CCCCC3)[C@@]3(CCc4ccccc4)c4[nH]c5cc(-c6ccco6)ccc5c4CCN3C2=O)cc1OC the results were Rpn11 inh 56.5*, aDG glyco act 0.3, HNF4A DNA FP 11.4, CSN inh 13.9, Rpn11 inh conf 3.0, MMP-2 counter -2.0 and Thrombin FP -5.3.
For COc1ccc(/C=C2\SC(=S)N(CC3CCCO3)C2=O)cc1 (stereo unspecified) the results were Rpn11 inh -2.6, TPT1 inhibitor -0.2, aDG glyco act -0.1, HNF4A DNA FP -1.3, XiGFP reactiv 0.0 and CSN inh 3.9.
Screening C=CCSc1nnc(NC(=O)c2cn(CC)c3nc(C)ccc3c2=O)s1 returned Rpn11 inh 48.2*, TPT1 inhibitor 11.6, aDG glyco act -0.1, HNF4A DNA FP 17.4, XiGFP reactiv 1.6, CSN inh 25.9, Rpn11 inh conf 9.8, MMP-2 counter -63.9 and Thrombin FP 11.6.
NC(=O)CC(NC(=O)Cc1ccc(Cl)cc1)c1ccc(NC2CCCC2)c([N+](=O)[O-])c1 (stereo unspecified) was read as Rpn11 inh 44.8*, TPT1 inhibitor 15.1, aDG glyco act -0.2, HNF4A DNA FP 15.5, XiGFP reactiv 0.2, CSN inh 113.0, Rpn11 inh conf 47.2*, MMP-2 counter -10.4 and Thrombin FP 30.3.
`O=C(Nc1ccc(F)cc1)N[C@@H]1C=C[C@@H](CC(=O)N2CCCCC2)O[C@@H]1CO` gave XiGFP reactiv -0.8.
For CCCNC(=O)N1C[C@@H](O)COC[C@H]2O[C@H](CC(=O)N3CCOCC3)CC[C@@H]21 the results were XiGFP reactiv -0.1.
For COc1cc(C2C3CN(C)CC=C3C(C#N)=C(N)C2(C#N)C#N)ccc1OC(C)C (stereo unspecified) the results were Rpn11 inh -42.5, TPT1 inhibitor 4.4, aDG glyco act 0.1, HNF4A DNA FP -34.3 and CSN inh -8.7.
Screening C[C@@H]1CN([C@@H](C)CO)C(=O)c2cc(NC(=O)Nc3ccccc3)ccc2O[C@H]1CN(C)S(=O)(=O)c1ccc(Cl)cc1 returned XiGFP reactiv 0.2.
Screening c1ccc(-n2nnnc2Sc2ncnc3sc4c(c23)CCCC4)cc1 returned Rpn11 inh 46.6*, TPT1 inhibitor -4.5, aDG glyco act 0.5, HNF4A DNA FP 1.6, XiGFP reactiv -0.1, CSN inh 0.8, Rpn11 inh conf 7.0, MMP-2 counter -18.4 and Thrombin FP 1.3.
Screening C=C(C)CNC(=S)Nc1cccc2cnccc12 returned Rpn11 inh 4.3, TPT1 inhibitor 1.3, aDG glyco act 0.0, HNF4A DNA FP 6.3, XiGFP reactiv 0.1 and CSN inh -0.4.
`c1coc(-c2nnc(SCc3nc4ccccc4[nH]3)o2)c1` gave Rpn11 inh 45.9*, TPT1 inhibitor 6.6, aDG glyco act 0.0, HNF4A DNA FP 27.9, CSN inh 24.5, Rpn11 inh conf -2.5, MMP-2 counter -1.4 and Thrombin FP -11.7.
C[C@@H]1CCCCO[C@@H](CN(C)S(=O)(=O)c2ccccc2)[C@H](C)CN([C@@H](C)CO)C(=O)c2cc(NC(=O)Nc3cccc4ccccc34)ccc2O1 was read as XiGFP reactiv -0.1.
`O=c1c2c3nc4ccccc4nc3n(-c3ccc4c(c3)OCCO4)c2ncn1C1CCCC1` gave Rpn11 inh 128.5*, TPT1 inhibitor 0.7, aDG glyco act -0.1, HNF4A DNA FP 15.5, CSN inh 1.0, Rpn11 inh conf -1.6, MMP-2 counter -13.2 and Thrombin FP -17.5.
`C#CCOCCOCCOCCNc1nc(N2CCN(C(=O)CCCCCCCCCCNC(=O)Cn3cc(CCCCCN)nn3)CC2)nc(N2CCN(C(=O)CCCCCCCCCCNC(=O)[C@@H](CCC(=O)O)n3cc(CCCCCN)nn3)CC2)n1` gave Rpn11 inh -1.2, TPT1 inhibitor -4.6, aDG glyco act -0.1, HNF4A DNA FP 5.0 and CSN inh 4.3.
`C/C=C/c1ccc([C@H]2[C@@H](CO)N(C(=O)C3CC3)[C@@H]2CN(CC)C(C)=O)cc1` gave XiGFP reactiv 0.0.
